The text below walks through data of ChEMBL document CHEMBL3045435, “Synthesis and fungicidal activity of macrolactams and macrolactones with an oxime ether side chain” (J Agric Food Chem, 2007).

In brackets after ≈: the same amount, converted by molar mass.

For one assay, the system named is Rhizoctonia solani. Briefly: Fungicidal activity against Rhizoctonia solani by mycelium growth rate test. Format: functional, organism-based.
Consider `CCCO/N=C1\CCCCCCCCCCC(=O)NCCC1`, for which it took 3.62 µg/mL (≈ 11.7 µM) to reach a half-maximal effect (EC50).
Still for that read-out and setting: then `CCCO/N=C1/CCCCCCCCCCC(=O)NCC1`, with 22.1 µg/mL (≈ 74.5 µM); and `O=C1CCCCCCCCCC/C(=N/OCc2ccc(Cl)cc2)CCCN1`, with 68.4 µg/mL (≈ 174 µM); and `O=C1CCCCCCCCCC/C(=N\OCc2ccc(Cl)cc2)CCCN1`, with 164 µg/mL (≈ 418 µM).
On the same count and under the same terms, then `O=C1CCCCCCCCCC/C(=N/OCc2c(F)cccc2Cl)CCCN1`, with 2.34 µg/mL (≈ 5.69 µM); and `O=C1CCCCCCCCCC/C(=N\OCc2c(F)cccc2Cl)CCCN1`, with 6.21 µg/mL (≈ 15.1 µM).
Take `CCCON=C1CCCCCCCCCCC(=O)OCCC1`: the concentration giving a half-maximal response (EC50) (in general, the concentration at which the effect is half-maximal) stood at 8.08 µg/mL (≈ 25.9 µM).
On the same count and under the same terms, then `C=CCON=C1CCCCCCCCCCC(=O)OCCC1`, with 12.8 µg/mL (≈ 41.2 µM); and `CCCCON=C1CCCCCCCCCCC(=O)OCCC1`, with 13.4 µg/mL (≈ 41 µM).
Regarding `CCCCCCCON=C1CCCCCCCCCCC(=O)OCCC1`, the EC50 is 9.68 µg/mL (≈ 26.3 µM).
Still for that read-out and setting: then `CCCCCCCCCCCCCCCCON=C1CCCCCCCCCCC(=O)OCCC1`, with 40.4 µg/mL (≈ 81.8 µM); and `O=C1CCCCCCCCCCC(=NOCc2ccccc2)CCCO1`, with 45.1 µg/mL (≈ 126 µM); and `O=C1CCCCCCCCCCC(=NOCc2ccc(Cl)cc2)CCCO1`, with 19.6 µg/mL (≈ 49.8 µM).
Same read-out and setting: the figure for `O=C1CCCCCCCCCCC(=NOCc2c(F)cccc2Cl)CCCO1` is 51.3 µg/mL (≈ 124 µM); for `O=C1CCCCCCCCCC/C(=N\OCc2cccnc2)CCN1` it is 52.5 µg/mL (≈ 152 µM); for `CCO/N=C1\CCCCCCCCCCC(=O)NCCC1` it is 22.7 µg/mL (≈ 76.7 µM).
`CCCO/N=C1/CCCCCCCCCCC(=O)NCCC1`: the midpoint of the response, the EC50, lay at 13.1 µg/mL (≈ 42.3 µM).
Still for that read-out and setting: then `C=CCO/N=C1/CCCCCCCCCCC(=O)NCCC1`, with 45.6 µg/mL (≈ 148 µM); and `C=CCO/N=C1\CCCCCCCCCCC(=O)NCCC1`, with 15.9 µg/mL (≈ 51.6 µM); and `CCCCO/N=C1/CCCCCCCCCCC(=O)NCCC1`, with 3.97 µg/mL (≈ 12.2 µM).
On the same count and under the same terms, the figure for `CCCCO/N=C1\CCCCCCCCCCC(=O)NCCC1` is 2.34 µg/mL (≈ 7.21 µM); for `CCCCCCCO/N=C1/CCCCCCCCCCC(=O)NCCC1` it is 19.2 µg/mL (≈ 52.5 µM).
Same read-out and setting: the figure for `CCCCCCCO/N=C1\CCCCCCCCCCC(=O)NCCC1` is 27.9 µg/mL (≈ 76.1 µM); for `CCCCCCCCCCCCCCCCO/N=C1/CCCCCCCCCCC(=O)NCCC1` it is 47.8 µg/mL (≈ 96.9 µM); for `CCCCCCCCCCCCCCCCO/N=C1\CCCCCCCCCCC(=O)NCCC1` it is 51.5 µg/mL (≈ 104 µM).
For `O=C1CCCCCCCCCC/C(=N/OCc2ccccc2)CCCN1`, the midpoint of the response, the EC50, lay at 5.84 µg/mL (≈ 16.3 µM).
Still for that read-out and setting: then `O=C1CCCCCCCCCC/C(=N\OCc2ccccc2)CCCN1`, with 8.28 µg/mL (≈ 23.1 µM); and `O=C1CCCCCCCCCC/C(=N\OCc2ccccc2)CCN1`, with 7.24 µg/mL (≈ 21 µM).
On the same count and under the same terms, then `Cc1ccc(CO/N=C2/CCCCCCCCCCC(=O)NCC2)cc1`, with 111 µg/mL (≈ 310 µM).
`Cc1ccc(CO/N=C2\CCCCCCCCCCC(=O)NCC2)cc1` came in with an EC50 of 50.5 µg/mL (≈ 141 µM).
On the same count and under the same terms, the figure for `O=C1CCCCCCCCCC/C(=N/OCc2ccc(F)cc2)CCN1` is 74.9 µg/mL (≈ 207 µM); for `O=C1CCCCCCCCCC/C(=N\OCc2ccc(F)cc2)CCN1` it is 12.1 µg/mL (≈ 33.3 µM).
Same read-out and setting: then `O=C1CCCCCCCCCC/C(=N/OCc2ccc(Cl)cc2)CCN1`, with 97.2 µg/mL (≈ 257 µM); and `O=C1CCCCCCCCCC/C(=N\OCc2ccc(Cl)cc2)CCN1`, with 84.8 µg/mL (≈ 224 µM).
In the case of `O=C1CCCCCCCCCC/C(=N/OCc2ccc([N+](=O)[O-])cc2)CCN1`, the EC50 was determined as 49.3 µg/mL (≈ 127 µM).
The same measure, in the same setting: the figure for `O=C1CCCCCCCCCC/C(=N\OCc2ccc([N+](=O)[O-])cc2)CCN1` is 166 µg/mL (≈ 427 µM); for `O=C1CCCCCCCCCC/C(=N/OCc2c(F)cccc2Cl)CCN1` it is 1730 µg/mL (≈ 4370 µM).
The same measure, in the same setting: the figure for `O=C1CCCCCCCCCC/C(=N\OCc2c(F)cccc2Cl)CCN1` is 43 µg/mL (≈ 108 µM); for `O=C1CCCCCCCCCC/C(=N/OCc2ccc(Cl)cc2Cl)CCN1` it is 100 µg/mL (≈ 242 µM); for `O=C1CCCCCCCCCC/C(=N\OCc2ccc(Cl)cc2Cl)CCN1` it is 106 µg/mL (≈ 256 µM).
Still for that read-out and setting: then `O=C1CCCCCCCCCC/C(=N/OCc2cccnc2)CCN1`, with 56.4 µg/mL (≈ 163 µM); and `CCO/N=C1\CCCCCCCCCCC(=O)NCC1`, with 25.8 µg/mL (≈ 91.5 µM).
`CCCO/N=C1\CCCCCCCCCCC(=O)NCC1` gave an EC50 of 9.11 µg/mL (≈ 30.7 µM).
The same measure, in the same setting: the figure for `C=CCO/N=C1/CCCCCCCCCCC(=O)NCC1` is 44 µg/mL (≈ 150 µM); for `C=CCO/N=C1\CCCCCCCCCCC(=O)NCC1` it is 21.8 µg/mL (≈ 73.9 µM); for `CCCCO/N=C1/CCCCCCCCCCC(=O)NCC1` it is 55.1 µg/mL (≈ 177 µM).
`CCCCO/N=C1\CCCCCCCCCCC(=O)NCC1` had an EC50 of 7.21 µg/mL (≈ 23.2 µM).
Turning to `CC(C)CO/N=C1/CCCCCCCCCCC(=O)NCC1`, the concentration for a half-maximal effect (EC50) is 48.4 µg/mL (≈ 156 µM).
The same measure, in the same setting: then `CC(C)CO/N=C1\CCCCCCCCCCC(=O)NCC1`, with 30.4 µg/mL (≈ 97.8 µM); and `CCCCCCCO/N=C1/CCCCCCCCCCC(=O)NCC1`, with 209 µg/mL (≈ 594 µM).
In turn, `CCCCCCCO/N=C1\CCCCCCCCCCC(=O)NCC1` yielded an EC50 of 50.3 µg/mL (≈ 143 µM).
The same measure, in the same setting: then `CCCCCCCCCCCCCCO/N=C1/CCCCCCCCCCC(=O)NCC1`, with 101 µg/mL (≈ 224 µM).
Compound `CCCCCCCCCCCCCCO/N=C1\CCCCCCCCCCC(=O)NCC1` returned an EC50 of 69.1 µg/mL (≈ 153 µM).
Turning to `CCCCCCCCCCCCCCCCO/N=C1/CCCCCCCCCCC(=O)NCC1`, the midpoint of the response, the EC50, lay at 135 µg/mL (≈ 282 µM).
On the same count and under the same terms, then `CCCCCCCCCCCCCCCCO/N=C1\CCCCCCCCCCC(=O)NCC1`, with 127 µg/mL (≈ 266 µM).
The same measure, in the same setting: the figure for `O=C1CCCCCCCCCC/C(=N/OCc2ccccc2)CCN1` is 18.1 µg/mL (≈ 52.7 µM); for `CO/N=C1/CCCCCCCCCCC(=O)NCC1` it is 51.3 µg/mL (≈ 191 µM); for `CO/N=C1\CCCCCCCCCCC(=O)NCC1` it is 55.8 µg/mL (≈ 208 µM).
The compound `COC(=O)Nc1nc2ccccc2[nH]1` [CARBENDAZIM] showed an EC50 of 1.54 µg/mL (≈ 8.05 µM).

For another assay, the system named is Phytophthora capsici. Briefly: Fungicidal activity against Phytophthora capsici assessed as growth inhibition. The class given is functional, organism-based.
`CCCON=C1CCCCCCCCCCC(=O)NCCC1`: the EC50 was determined as 57.8 µg/mL (≈ 186 µM).

In a further assay the test system is Fulvia fulva. Nature of the assay: Fungicidal activity against Passalora fulva Cooke (tomato leaf mold fungi) assessed as growth inhibition. Format: functional, organism-based.
Regarding `CCCON=C1CCCCCCCCCCC(=O)NCCC1`, the EC50 amounted to 53.1 µg/mL (≈ 171 µM).

Another assay deals with Alternaria solani. Briefly: Fungicidal activity against Alternaria solani assessed as growth inhibition. Format: functional, organism-based.
Take `CCCON=C1CCCCCCCCCCC(=O)NCCC1`: the EC50 turned out to be 44.2 µg/mL (≈ 142 µM).

A further assay deals with Pythium aphanidermatum. Nature of the assay: Fungicidal activity against Pythium aphanidermatum assessed as growth inhibition. The class given is functional, organism-based.
In the case of `CCCON=C1CCCCCCCCCCC(=O)NCCC1`, the EC50 stood at 33.3 µg/mL (≈ 107 µM).

For a further assay, the system named is Fusarium oxysporum f. sp. vasinfectum. Nature of the assay: Fungicidal activity against cotton Fusarium oxysporum f. sp. vasinfectum (fusarium wilt fungi) assessed as growth inhibition. Format: functional, organism-based.
Turning to `CCCON=C1CCCCCCCCCCC(=O)NCCC1`, the concentration for a half-maximal effect (EC50) was 29 µg/mL (≈ 93.4 µM).

Another assay relates to Colletotrichum lagenaria. Briefly: Fungicidal activity against Colletotrichum lagenaria assessed as growth inhibition. Format: functional, organism-based.
For the compound `CCCON=C1CCCCCCCCCCC(=O)NCCC1`, the EC50 is 23.9 µg/mL (≈ 77 µM).

Another assay has as its system Rhizoctonia solani. Briefly: Fungicidal activity against Rhizoctonia solani assessed as growth inhibition. Format: functional, organism-based. A digest of the protocol:
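Mycelium growth rate test on Rhizoctonia solani Kühn. Inhibition rate was measured at 100, 50, 25, 12.5 and 6.25 µg/mL. EC50 was estimated by logistic analysis. A commercial fungicide reference was run under the same conditions.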
With `CCCON=C1CCCCCCCCCCC(=O)NCCC1`, the half-maximal effective concentration (EC50) is 4.6 µg/mL (≈ 14.8 µM).

The test system of another assay is Verticillium albo-atrum. Briefly: Fungicidal activity against Vercicillium albo-atrum assessed as growth inhibition. Format: functional, organism-based.
As for `CCCON=C1CCCCCCCCCCC(=O)NCCC1`, the 50% effective concentration (EC50) was determined as 19.3 µg/mL (≈ 62.2 µM).

Another assay deals with Botryosphaeria berengeriana. Nature of the assay: Fungicidal activity against Botryosphaeria berengeriana Nose (apple ring spot fungi) assessed as growth inhibition. The class given is functional, organism-based.
On to `CCCON=C1CCCCCCCCCCC(=O)NCCC1`, for which the EC50 worked out at 13.8 µg/mL (≈ 44.4 µM).

In the next assay the test system is Phomopsis asparagi. Briefly: Fungicidal activity against Phomopsis asparagi assessed as growth inhibition. Format: functional, organism-based.
For `CCCON=C1CCCCCCCCCCC(=O)NCCC1`, the half-maximal effective concentration (EC50) was 12 µg/mL (≈ 38.6 µM).

Another assay relates to Botrytis cinerea. Briefly: Fungicidal activity against Botryotinia fuckeliana assessed as growth inhibition. The class given is functional, organism-based.
For the compound `CCCON=C1CCCCCCCCCCC(=O)NCCC1`, the EC50 came out at 8.6 µg/mL (≈ 27.7 µM).

A further assay concerns Phyllosticta. Nature of the assay: Fungicidal activity against Phyllospicpa physaleos Sacc (tomato southern blight fungi) assessed as growth inhibition. Format: functional, organism-based.
On to `CCCON=C1CCCCCCCCCCC(=O)NCCC1`, for which the EC50 amounted to 1.9 µg/mL (≈ 6.12 µM).

Another assay concerns Alternaria kikuchiana. Nature of the assay: Fungicidal activity against Alternaria kikuchiana (pear black spot fungi) assessed as growth inhibition. The class given is functional, organism-based.
For the compound `CCCON=C1CCCCCCCCCCC(=O)NCCC1`, the EC50 was 1.2 µg/mL (≈ 3.86 µM).
